The species entered for assay [1] is Rattus norvegicus. Put plainly: Selectivity ratio of Ki for Sprague-Dawley rat delta opioid receptor to Ki for Sprague-Dawley rat mu opioid receptor.
Assay [2] addresses Mu-type opioid receptor (Rattus norvegicus, UniProt P33535). Nature of the assay: Displacement of [3H]DAMGO from mu opioid receptor in Sprague-Dawley rat brain synaptosomal membranes. It is filed as cell membranes, Membrane. In outline:
(§1)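 Radioligand competition in rat brain synaptosomal preparations. Peptides tested at five to eight graded doses, each assay in duplicate, repeated three to six times on several different synaptosomal preparations. Ki calculated by Cheng–Prusoff; mean ± SEM.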

Assay [3] deals with Mu-type opioid receptor (Cavia porcellus, UniProt P97266). Put plainly: Agonist activity at mu opioid receptor in Hartley guinea pig assessed as inhibition of electrically evoked ileum contraction by GPI test. The assay is classed as functional, tissue-based. Summed up: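 Isolated tissue bioassays: mouse vas deferens (delta) and guinea-pig ileum (mu). Agonism expressed as IC50 read from dose–response curves. Internal standards were deltorphin C (MVD) and dermorphin (GPI). Mean ± SEM of at least six fresh tissue samples.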
Chain of Mu-type opioid receptor (Cavia porcellus, UniProt P97266) (P97266 whole entry): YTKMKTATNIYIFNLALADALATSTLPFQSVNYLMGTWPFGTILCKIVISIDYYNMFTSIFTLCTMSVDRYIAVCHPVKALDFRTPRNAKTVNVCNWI

The target of assay [4] is Delta-type opioid receptor (Rattus norvegicus, UniProt P33533). Put plainly: Displacement of [3H]DPDPE from delta opioid receptor in Sprague-Dawley rat brain synaptosomal membranes. It is filed as cell membranes, Membrane. Summed up:
as §1

Assay [5] is filed under the species Rattus norvegicus. Nature of the assay: Selectivity ratio of Ki for Sprague-Dawley rat mu opioid receptor to Ki for Sprague-Dawley rat delta opioid receptor.
Assay [6] has as its target T1, Delta-type opioid receptor (Mus musculus, UniProt P32300). Nature of the assay: Antagonist activity at delta opioid receptor in mouse assessed as effect on electrically evoked vas-deferens contraction by MVD test. The note with it: read-out: pA2 (converted). It is filed as functional.
Assay [7] concerns the target T1, Delta-type opioid receptor. Put plainly: Agonist activity at delta opioid receptor in mouse assessed as inhibition of electrically evoked vas-deferens contraction by MVD test.

Residues, ends and D or L forms follow the SMILES beside them.

T1 sequence (P32300 whole entry): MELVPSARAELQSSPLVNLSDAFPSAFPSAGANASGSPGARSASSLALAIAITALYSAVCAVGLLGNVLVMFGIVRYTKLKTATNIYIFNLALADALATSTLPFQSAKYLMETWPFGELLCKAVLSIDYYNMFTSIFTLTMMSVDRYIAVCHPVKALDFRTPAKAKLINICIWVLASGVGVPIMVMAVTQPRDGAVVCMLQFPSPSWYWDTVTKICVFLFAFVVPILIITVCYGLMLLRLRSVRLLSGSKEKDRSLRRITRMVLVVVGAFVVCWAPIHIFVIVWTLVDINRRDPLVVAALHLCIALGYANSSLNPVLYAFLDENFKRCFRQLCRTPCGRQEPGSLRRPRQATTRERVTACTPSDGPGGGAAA
Chain of Delta-type opioid receptor (Rattus norvegicus, UniProt P33533) (P33533 whole entry): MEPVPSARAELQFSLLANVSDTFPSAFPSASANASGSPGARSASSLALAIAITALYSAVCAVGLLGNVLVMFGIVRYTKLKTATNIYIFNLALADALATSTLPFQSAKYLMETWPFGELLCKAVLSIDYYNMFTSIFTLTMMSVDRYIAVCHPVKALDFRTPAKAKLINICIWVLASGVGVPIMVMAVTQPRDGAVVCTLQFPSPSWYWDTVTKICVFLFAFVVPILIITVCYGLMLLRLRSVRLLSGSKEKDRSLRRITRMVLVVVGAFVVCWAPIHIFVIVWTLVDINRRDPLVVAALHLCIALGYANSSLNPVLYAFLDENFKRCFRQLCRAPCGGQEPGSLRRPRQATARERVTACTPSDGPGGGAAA
Chain of Mu-type opioid receptor (Rattus norvegicus, UniProt P33535) (P33535 whole entry): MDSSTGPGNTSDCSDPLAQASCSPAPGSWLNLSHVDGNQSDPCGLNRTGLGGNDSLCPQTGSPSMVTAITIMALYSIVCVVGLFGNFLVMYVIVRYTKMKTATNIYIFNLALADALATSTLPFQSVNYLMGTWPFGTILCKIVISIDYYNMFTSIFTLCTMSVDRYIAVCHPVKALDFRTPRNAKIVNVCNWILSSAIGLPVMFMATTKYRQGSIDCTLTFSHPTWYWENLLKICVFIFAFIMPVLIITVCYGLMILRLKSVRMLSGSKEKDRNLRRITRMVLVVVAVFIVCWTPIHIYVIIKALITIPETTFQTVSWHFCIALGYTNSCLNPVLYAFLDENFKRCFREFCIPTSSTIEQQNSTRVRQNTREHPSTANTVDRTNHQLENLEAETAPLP

In the case of `Cc1cc(O)cc(C)c1C[C@H](N)C(=O)N[C@H]1Cc2ccccc2CNC1=O`, the Ratio Ki in the assay listed under Rattus norvegicus [1] was found to be 30. The inhibition constant Ki at Mu-type opioid receptor [2] was found to be 12.4 nM; in assay [4], 368 nM. In addition, the IC50 at Mu-type opioid receptor [3] worked out at 631 nM.
For the compound `Cc1cc(O)cc(C)c1C[C@H](N)C(=O)N[C@H]1Cc2c([nH]c3ccccc23)CN(CC(=O)O)C1=O`, the inhibitory constant (Ki) on Mu-type opioid receptor [2] amounted to 1450 nM; in assay [4], 806 nM. Further, at Mu-type opioid receptor [3], the half-inhibitory concentration (IC50) is above 20000 nM. Further, in the assay listed under Rattus norvegicus [5], the Ratio Ki came to 1.8.
Turning to `Cc1cc(O)cc(C)c1C[C@H](N)C(=O)N[C@H]1Cc2ccccc2CN([C@@H](CC(=O)O)C(=O)NCc2ccccc2)C1=O`, in the assay listed under Rattus norvegicus [1], the Ratio Ki came out at 2.3. Further, the results for the inhibition constant (Ki) (on Mu-type opioid receptor [2]; in assay [4]) were 630 nM and 1480 nM, respectively.
Take `Cc1cc(O)cc(C)c1C[C@@H](C(=O)N[C@@H]1Cc2c([nH]c3ccccc23)CN(CC(=O)NCc2ccccc2)C1=O)N(C)C`: in the assay listed under Rattus norvegicus [1], the Ratio Ki came to 5. Also, the Ki at Mu-type opioid receptor [2] was 133 nM; in assay [4] it was 681 nM.
As to `Cc1cc(O)cc(C)c1C[C@H](N)C(=O)N1Cc2ccccc2C[C@H]1C(=O)NCC(=O)NCc1ccccc1` (HELM PEPTIDE1{[Cc1cc(O)cc(C)c1C[C@H](N)C(=O)[*:2]].[Tic].G.[c1ccc(CN[*:1])cc1]}$$$$V2.0), in assay [6], the Kb is 0.501 nM. Moreover, the Ratio Ki in the assay listed under Rattus norvegicus [5] came to 5.2.
Regarding `Cc1cc(O)cc(C)c1C[C@H](N)C(=O)N[C@@H]1Cc2c([nH]c3ccccc23)CN(CC(=O)O)C1=O`, the figures for the inhibitory constant (Ki) (on Mu-type opioid receptor [2]; in assay [4]) were 2900 nM and 720 nM, respectively. Also, in the assay filed under Rattus norvegicus [5], the Ratio Ki was found to be 4.
As for `Cc1cc(O)cc(C)c1C[C@@H](C(=O)N[C@H]1Cc2c([nH]c3ccccc23)CN(CC(=O)O)C1=O)N(C)C`, the half-inhibitory concentration (IC50) (in assay [7]; on Mu-type opioid receptor [3]) was above 20000 nM throughout. The Ki on Mu-type opioid receptor [2] is 875 nM; in assay [4] it was 6.64 nM. The Kb in assay [6] is 5.01 nM. Also, the Ratio Ki in the assay filed under Rattus norvegicus [5] is 132.
With `Cc1cc(O)cc(C)c1C[C@@H](C(=O)N[C@H]1Cc2ccccc2CNC1=O)N(C)C`, the concentration for half-maximal inhibition (IC50) (in assay [7]; at Mu-type opioid receptor [3]) was above 20000 nM throughout. Besides, the Ki was determined as 64.9 nM at Mu-type opioid receptor [2] and 20.5 nM in assay [4]. Moreover, the Kb in assay [6] is 63.1 nM. Further, the Ratio Ki in the assay filed under Rattus norvegicus [5] turned out to be 3.2.
For `Cc1cc(O)cc(C)c1C[C@H](N)C(=O)N[C@H]1Cc2c([nH]c3ccccc23)CN(CC(=O)OCc2ccccc2)C1=O`, the Ratio Ki in the assay listed under Rattus norvegicus [1] was 17. The inhibition constant Ki on Mu-type opioid receptor [2] turned out to be 244 nM; in assay [4], 4060 nM.
On to `Cc1cc(O)cc(C)c1C[C@@H](C(=O)N[C@@H]1Cc2c([nH]c3ccccc23)CN(CC(=O)O)C1=O)N(C)C`, for which the inhibitory constant (Ki) at Mu-type opioid receptor [2] was determined as 10100 nM; in assay [4], 1150 nM. In the assay listed under Rattus norvegicus [5], the Ratio Ki amounted to 8.8.
For the compound `Cc1cc(O)cc(C)c1C[C@H](N)C(=O)N[C@H]1Cc2c([nH]c3ccccc23)CN(CC(=O)NCc2ccccc2)C1=O`, the Ratio Ki in the assay listed under Rattus norvegicus [1] came out at 7.2. Besides, the Ki at Mu-type opioid receptor [2] was 50 nM; in assay [4] it was 358 nM. Moreover, the IC50 on Mu-type opioid receptor [3] is 1800 nM.
`Cc1cc(O)cc(C)c1C[C@H](N)C(=O)N[C@H]1Cc2ccccc2CN([C@@H](CCCCN)C(=O)NCc2ccccc2)C1=O`: the Ratio Ki in the assay listed under Rattus norvegicus [1] was 29. Besides, the Ki amounted to 10.1 nM at Mu-type opioid receptor [2] and 290 nM in assay [4]. Also, the 50% inhibitory concentration (IC50) at Mu-type opioid receptor [3] is 3270 nM.
For `Cc1cc(O)cc(C)c1C[C@H](N)C(=O)N[C@H]1Cc2ccccc2CN(CC(=O)NCc2ccccc2)C1=O`, the Ratio Ki in the assay listed under Rattus norvegicus [1] was determined as 24. The Ki on Mu-type opioid receptor [2] was found to be 0.46 nM; in assay [4], 11 nM.
For the compound `Cc1cc(O)cc(C)c1C[C@H](N)C(=O)N[C@@H]1Cc2c([nH]c3ccccc23)CN(CC(=O)NCc2ccccc2)C1=O`, the concentration for half-maximal inhibition (IC50) was 1500 nM in assay [7] and 14.9 nM at Mu-type opioid receptor [3]. In the assay listed under Rattus norvegicus [1], the Ratio Ki came out at 48. Moreover, the inhibition constant Ki is 3.35 nM at Mu-type opioid receptor [2] and 161 nM in assay [4].

Values taken from ChEMBL document CHEMBL1154529, “Conformationally constrained opioid ligands: the Dmt-Aba and Dmt-Aia versus Dmt-Tic scaffold” (Bioorg Med Chem Lett, 2009).
